# In ChEMBL document CHEMBL4665801, “Pyrazole-Based Lactate Dehydrogenase Inhibitors with Optimized Cell Activity and Pharmacokinetic Properties” (J Med Chem, 2020):
# Calls of active or inactive are those of the source. Unless noted, the rule behind the calls is not given here.
# Experiments:
# [1] = AUClast in CD-1 mouse at 10 mg/kg, iv and measured up to 24 hrs by LC/MS-MS analysis; assay type: ADME, organism-based; design: route intravenous, dose 10 mg/kg, time <=24; settings: in vivo
# How it was run: (§1)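 Male CD1 mice, about 6–8 weeks old and 20–30 g, received 10 mg/kg IV in 0.1 M NaOH in PBS adjusted to pH 7–8.5, made fresh on the day of dosing. Three mice per cohort. Blood was taken from the dorsal metatarsal vein at 5, 15, 30 min and 1, 2, 4, 8, 12, 24 h into heparin tubes. Plasma was spun at 4 °C, stored at –75 °C and analysed by LC–MS/MS. For IV dosing Cmax = C0.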
# [2] = Metabolic stability in dog hepatocytes; assay type: ADME, cell-based, Canis lupus familiaris, Hepatocyte
# A673 = assay: Cytotoxicity against human A673 cells assessed as reduction in cell viability after 48 hrs by CellTiter-Glo assay; assay type: functional, cell-based; settings: A673, 48 h
# [3] = Half life in human liver microsomes at 1 uM in presence of NADPH by LC-MS/MS; assay type: ADME, Microsome
# How it was run: (§2)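 Time-course stability in human or mouse liver microsomes, or mouse hepatocytes, in the presence of NADPH and UDPGA. Parent compound was monitored at five time points to derive T1/2.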
# Homo sapiens = species on record: Homo sapiens; assay: Inhibition of LDH in human A673 cells assessed as decrease in extracellular acidification rate at 0.5 to 5 uM preincubated for 1 hr followed by subsequent injections of glucose/oligomycin at 48 mins by seahorse XF GST based assay; assay type: cell-based; settings: dose microM 0.5-5, time 108.0 min
# How it was run: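 A673 cells in DMEM with 10% FBS were plated 24 h ahead, then switched to Seahorse basic DMEM with 2 mM glutamine, pH 7.4, and held 1 h at 37 °C without CO2. ECAR was recorded after inhibitor injection at increasing concentrations. At 48 min, glucose (10 mM final), oligomycin (1 μg/mL final) and 2-DG (50 mM final) were injected in sequence.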
# [4] = Permeability of compound at pH 7.4 […] incubated for 1 hr by PAMPA-BBB assay; assay type: ADME; settings: pH 7.4, 1 h
# How it was run: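 Double-sink PAMPA with 10% porcine brain lipid extract in phospholipid/alkane membrane. 10 mM DMSO stocks were diluted to 0.05 mM at pH 7.4 and stirred 1 h at room temperature. Donor and acceptor were quantified by UV against reference and blank. Results in 10⁻⁶ cm/s.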
# [5] = Half life in rat liver cytoplasm; assay type: ADME, subcellular
# [6] = Metabolic stability in mouse hepatocytes; assay type: ADME, cell-based, Hepatocyte; how it was run: as §2
# [7] = target: T1, L-lactate dehydrogenase A chain (Homo sapiens, UniProt P00338); assay: Inhibition of LDHA in human A673 cells assessed as decrease in lactate production incubated for 2 hrs by lactate oxidase-coupled fluorescence based assay; assay type: cell-based
# [8] = Kinetic aqueous solubility of the compound in pH 7.4 PBS buffer at 150 uM measured after 6 hrs by shake flask method; assay type: physicochemical; settings: read-out: Kinetic_solubility
# How it was run: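 μSOL kinetic solubility. 10 mM DMSO stocks were diluted with 1-propanol cosolvent to 150 μM final in aqueous pH 7.4 and equilibrated 6 h at room temperature. After filtration, filtrate concentration was read by UV absorbance against a 17 μM reference.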
# [9] = target: Voltage-gated inwardly rectifying potassium channel KCNH2 (Homo sapiens, UniProt Q12809); assay: Inhibition of human ERG by patch clamp method; settings: dose >10 µM
# [10] = Permeability of compound at pH 7.4 incubated for 30 mins by PAMPA; assay type: ADME; settings: pH 7.4, 0.5 h
# How it was run: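 Stirred double-sink PAMPA with GI-tract lipid/dodecane membrane, pH 7.4 on both sides. Compound was diluted from 10 mM DMSO stock to 0.05 mM (0.5% DMSO final), with 30 min permeation at room temperature. Donor and acceptor were read by UV. Results in 10⁻⁶ cm/s.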
# [11] = Half life in mouse liver cytoplasm; assay type: ADME, subcellular
# Cytochrome P450 = assay: Induction of CYP450 (unknown origin) at 10 uM; assay type: ADME, protein assay; settings: human
# [12] = Half life in mouse liver microsomes at 1 uM in presence of NADPH by LC-MS/MS; assay type: ADME, Microsome; how it was run: as §2
# [13] = In vivo inhibition of LDH in human A673 cells xenografted athymic nude CrTac:NCr-Foxn1nu mouse assessed as reduction in tumor LDH activity at 50 mg/kg, iv after 6 hrs by UV-VIS spectrometric method relative to control; assay type: functional
# How it was run: (§3)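 Female athymic nude mice carried SQ A673 flank xenografts (2 million cells) and received a single IV dose of 50 mg/kg in PBS-based vehicle. Four mice per time point were sacrificed at 1, 3, 6 and 24 h. Frozen tumor (10–50 mg) was pulverized and lysed in PBS pH 7.4 with 0.1% Triton X-100 on ice for 1 h. Cleared lysate (10–20 μg) was assayed with 10 mM pyruvate and 0.3 mM final NADH, reading NADH oxidation at 340 nm at 37 °C.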
# MIA PaCa-2 = assay: Cytotoxicity against human MIA PaCa-2 cells assessed as reduction in cell viability after 48 hrs by CellTiter-Glo assay; assay type: functional, cell-based; settings: MIA PaCa-2, 48 h
# [14] = Volume of distribution at steady state in CD-1 mouse at 10 mg/kg, iv and measured up to 24 hrs by LC/MS-MS analysis; assay type: ADME, organism-based; settings: in vivo; how it was run: as §1
# Sus scrofa = species on record: Sus scrofa; assay: Inhibition of porcine heart MDH using malic acid as substrate preincubated for 10 mins followed by substrate addition and measured after 5 mins by resazurin based fluorescence based assay; settings: time 15.0 min
# [15] = Genotoxicity in Salmonella typhimurium by Ames test; assay type: toxicity; settings: salmonella enterica subsp. enterica serovar typhimurium
# [16] = Terminal half life in CD-1 mouse at 10 mg/kg, iv and measured up to 24 hrs by LC/MS-MS analysis; assay type: ADME, organism-based; settings: in vivo; how it was run: as §1
# [17] = Cmax in CD-1 mouse at 10 mg/kg, iv and measured up to 24 hrs by LC/MS-MS analysis; assay type: ADME, organism-based; design: route intravenous, dose 10 mg/kg, time <=24; settings: in vivo; how it was run: as §1
# [18] = target: T1, L-lactate dehydrogenase A chain; assay: Inhibition of LDHA in human MIA PaCa-2 cells assessed as decrease in lactate production incubated for 2 hrs by lactate oxidase-coupled fluorescence based assay; assay type: cell-based
# [19] = Half life in mouse plasma; assay type: ADME, cell-free
# How it was run: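 Stability in mouse plasma was followed at five time points, with T1/2 derived from parent remaining.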
# Mus musculus = assay: In vivo inhibition of LDH in human A673 cells xenografted athymic nude CrTac:NCr-Foxn1nu mouse assessed as reduction in tumor LDH activity at 50 mg/kg, iv after 1 hr by NADH-based UV-VIS spectrometric method relative to control; assay type: functional, organism-based; how it was run: as §3
# [20] = target: L-lactate dehydrogenase B chain (Homo sapiens) (UniProt P07195); assay: Inhibition of recombinant human LDHB using sodium pyruvate as substrate preincubated for 5 mins followed by diaphorase/resazurin addition and measured after 20 mins by fluorescence based assay
# [21] = target: T1, L-lactate dehydrogenase A chain; assay: Binding affinity to human His-tagged LDHA by SPR analysis
# How it was run: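 SPR on a Mass-1 instrument gave K_D and k_off. Residence time τ was calculated as 1/k_off (s⁻¹).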
# [22] = target: T1, L-lactate dehydrogenase A chain; assay: Inhibition of GS[HiBiT]GS-tagged LDHA (unknown origin) expressed in HEK-293T cells measured after 1 hr by […]; assay type: cell-based
# How it was run: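 HEK293T cells were transiently transfected for 24 h with CMV-driven LDHA carrying a C-terminal GS[HiBiT]GS tag, then reseeded at 2500 cells/well in DPBS with Ca/Mg and 1 g/L glucose. […] Cells were lysed with NP40, and 11S (100 nM final) plus furimazine was added.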
# Voltage-gated inwardly rectifying potassium channel KCNH2, sequence (Q12809 whole entry): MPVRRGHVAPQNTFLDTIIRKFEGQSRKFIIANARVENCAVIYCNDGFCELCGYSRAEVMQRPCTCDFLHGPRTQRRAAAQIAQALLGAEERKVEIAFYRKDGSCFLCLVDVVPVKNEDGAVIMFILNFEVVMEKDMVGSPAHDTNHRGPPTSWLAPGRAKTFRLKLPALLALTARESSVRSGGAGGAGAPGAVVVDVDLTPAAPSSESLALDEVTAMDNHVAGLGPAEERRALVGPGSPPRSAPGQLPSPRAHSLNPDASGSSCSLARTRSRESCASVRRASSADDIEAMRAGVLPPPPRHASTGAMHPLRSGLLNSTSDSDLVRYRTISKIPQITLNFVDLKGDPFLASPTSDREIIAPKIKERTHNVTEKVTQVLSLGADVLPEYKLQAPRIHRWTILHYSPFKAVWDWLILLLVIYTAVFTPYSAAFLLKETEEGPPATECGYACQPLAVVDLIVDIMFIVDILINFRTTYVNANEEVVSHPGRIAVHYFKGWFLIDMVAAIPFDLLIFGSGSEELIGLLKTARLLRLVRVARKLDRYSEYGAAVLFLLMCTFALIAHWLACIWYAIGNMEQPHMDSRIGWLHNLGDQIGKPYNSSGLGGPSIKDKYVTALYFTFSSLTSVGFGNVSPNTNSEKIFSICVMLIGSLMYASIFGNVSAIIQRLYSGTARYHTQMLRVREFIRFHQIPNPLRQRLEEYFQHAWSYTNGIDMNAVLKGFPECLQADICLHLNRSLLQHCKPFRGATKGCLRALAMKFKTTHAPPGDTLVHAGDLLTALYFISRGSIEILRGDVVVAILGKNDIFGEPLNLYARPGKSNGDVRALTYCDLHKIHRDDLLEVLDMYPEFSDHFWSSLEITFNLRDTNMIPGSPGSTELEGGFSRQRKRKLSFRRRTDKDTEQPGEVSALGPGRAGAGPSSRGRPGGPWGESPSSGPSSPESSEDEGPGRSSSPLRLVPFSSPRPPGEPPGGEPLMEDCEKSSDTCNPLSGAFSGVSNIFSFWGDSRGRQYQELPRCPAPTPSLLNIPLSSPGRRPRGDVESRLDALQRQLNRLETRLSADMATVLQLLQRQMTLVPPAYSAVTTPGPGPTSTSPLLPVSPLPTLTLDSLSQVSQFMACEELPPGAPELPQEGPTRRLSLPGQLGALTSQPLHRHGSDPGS
# L-lactate dehydrogenase B chain (Homo sapiens), sequence (P07195 2-334 limits assumed): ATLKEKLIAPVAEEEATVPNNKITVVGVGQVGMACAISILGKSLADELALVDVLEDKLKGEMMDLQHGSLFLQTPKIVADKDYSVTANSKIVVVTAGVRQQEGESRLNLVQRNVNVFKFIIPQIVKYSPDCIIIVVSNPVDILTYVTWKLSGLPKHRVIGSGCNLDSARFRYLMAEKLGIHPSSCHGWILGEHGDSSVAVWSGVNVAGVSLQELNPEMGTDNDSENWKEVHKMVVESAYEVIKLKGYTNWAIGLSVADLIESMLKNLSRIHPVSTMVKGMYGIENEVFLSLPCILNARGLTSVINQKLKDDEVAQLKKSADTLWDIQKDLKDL
SMILES,AUClast [1] [ng·h/mL],half-life [2] [h],IC50 (A673) [nM],half-life at 1 µM [3] [h],inhibition (Homo sapiens),permeability [4],half-life [5] [h],half-life [6] [h],IC50 [7] [nM],"solubility kinetic at 6 h, 150 µM [8] [µg/mL]",INH [9] [µM],permeability [10],half-life [11] [h],Activity (Cytochrome P450),half-life at 1 µM [12] [h],inhibition in vivo at 50 mg/kg [13] [%],IC50 (MIA PaCa-2) [nM],Vdss [14] [L/kg],inhibition (Sus scrofa),Activity [15],other results
Cc1ccc(C#Cc2cc(-c3nn(-c4nc(C(=O)O)cs4)c(CC4CC4)c3Cc3ccc(S(N)(=O)=O)c(F)c3)ccc2F)s1,10570,> 2.5,119,> 2,inactive,16 10^-6 cm/s,> 2,> 2.5,873,> 70,> 10,10.4 10^-6 cm/s,> 2,Not Active,> 2,60,257,1.79,inactive,Non-Toxic,beta t1/2 [16]: 5.2 h; Cmax [17]: 41800 ng/mL; IC50 [18]: 403 nM; t1/2 [19]: > 4 h; inhibition (Mus musculus): Active; inhibition [20]: Active; Kd [21]: 0.0667 nM; IC50 [22]: 106 nM
Cc1ccc(C#Cc2cccc(-c3nn(-c4nc(C(=O)O)cs4)c(CC4CC4)c3Cc3ccc(S(N)(=O)=O)c(F)c3)c2)s1,16530,> 2.5,105,> 2,inactive,9.6 10^-6 cm/s,> 2,> 2.5,760,> 70,> 10,2.2 10^-6 cm/s,> 2,Not Active,> 2,80,347,1.7,inactive,Non-Toxic,beta t1/2 [16]: 5.3 h; Cmax [17]: 33800 ng/mL; IC50 [18]: 367 nM; t1/2 [19]: > 4 h; inhibition (Mus musculus): Active; inhibition [20]: Active; Kd [21]: 0.0634 nM; IC50 [22]: 119 nM
